Screening data: PubChem, Johns Hopkins Ion Channel Center
MrgX1 antagonist – human MrgX1 receptor antagonism, primary screen; Q96LB2; MRGX1-HEK293 calcium flux, Fluo-4, BAM8-22 antagonism; stronger effect = lower value; B-score at 10 µM; 310,000 tested, 1.3% active;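 active = calcium-response B-score plate-corrected more than 3 library SD below zero, starting fluorescence within 5 deviations, no agonist response on first addition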;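 also: peak minus trough fluorescence over baseline after final BAM8-22 challenge near maximal dose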
Target sequence (Q96LB2 whole entry, looked up): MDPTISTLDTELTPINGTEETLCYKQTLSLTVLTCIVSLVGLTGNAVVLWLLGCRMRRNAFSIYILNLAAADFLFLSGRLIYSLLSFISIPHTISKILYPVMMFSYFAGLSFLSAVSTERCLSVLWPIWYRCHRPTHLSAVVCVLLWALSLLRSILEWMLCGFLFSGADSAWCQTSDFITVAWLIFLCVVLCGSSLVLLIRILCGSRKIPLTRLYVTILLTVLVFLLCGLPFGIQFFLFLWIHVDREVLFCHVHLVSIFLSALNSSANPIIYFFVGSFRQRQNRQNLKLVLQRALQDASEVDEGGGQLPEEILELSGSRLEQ
RGS4 act – potentiators or activators of RGS4; HEK293 M3R/inducible RGS4, carbachol calcium flux Fluo4; stronger effect = lower value; B-score at 10 µM; 310,000 tested, 0.92% active;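 active = B-score of the integrated calcium signal more than 4 SD below the library mean, with starting fluorescence not abnormally high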;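 also: negative B-score means reduced calcium response which marks RGS4 activation or potentiation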
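Test system: HEK293 cells with stable M3R and inducible RGS4; also added: carbachol at ECmax as muscarinic agonist stimulus; schedule: dye loading 30 min 37 °C, buffer rest 30 min RT; technique: kinetic calcium fluorescence imaging with Fluo4-AM dye, 2 µM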
MrgX1 allo act – human MrgX1 positive allosteric modulation, primary screen | Q96LB2 | MrgX1-HEK293, Fluo-4 calcium flux, FDSS; stronger effect = higher value | B-score at 10 µM | 310,000 tested, 0.63% active;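 active = plate-corrected calcium response at least 3 library SD above typical, normal starting fluorescence, not activating the receptor alone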;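 also: compound read alongside a low EC10 to EC30 dose of BAM8-22 agonist; peak minus trough fluorescence over baseline measured at the second addition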
RGS4 block – human RGS4 inhibition. HEK293 M3R/RGS4 inducible, Fluo-4 calcium flux; stronger effect = higher value; triggered by carbachol at its EC20. B-score at 10 µM. 310,000 tested, 0.45% active. AID 463165;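 active = B-score, a plate-corrected calcium signal, over three deviations above library mean, with baseline fluorescence within five deviations of library mean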;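 also: RGS4 expression induced by doxycycline in cells with stable M3 receptor; B-score is computed from the integrated fluorescence ratio over baseline after carbachol; higher B-score means a larger calcium signal and so more RGS4 inhibition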
Target sequence (P49798 whole entry, looked up): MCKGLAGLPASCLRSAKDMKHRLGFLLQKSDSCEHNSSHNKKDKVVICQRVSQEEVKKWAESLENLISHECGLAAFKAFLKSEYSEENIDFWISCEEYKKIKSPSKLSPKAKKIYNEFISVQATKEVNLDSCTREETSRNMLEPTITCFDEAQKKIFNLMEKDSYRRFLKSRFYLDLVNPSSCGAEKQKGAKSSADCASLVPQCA
MrgX1 agonist – agonists of human MrgX1 receptor; Q96LB2; MrgX1-HEK293 cells, Fluo-4 calcium fluorescence, agonist mode; stronger effect = higher value; B-score at 10 µM; 310,000 tested, 0.44% active; AID 588627;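 active = calcium response B-score plate-corrected fluorescence ratio at least 3 library SD, with starting fluorescence B-score inside 5 SD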
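System – MrgX1-expressing HEK293 cells · Incubation – cells plated overnight, dye loaded 0.5 h 37 °C, 0.5 h room temperature · Technique – kinetic Fluo-4 NW fluorescence of intracellular calcium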
MrgX1 allo conf – confirmation of human MrgX1 receptor positive allosteric modulators | activation (ratio percentage), % at 10 µM | shares compounds with MrgX1 allo act | 1,200 tested, 13% active | AID 602413 | MrgX1-HEK293, Fluo-4 calcium fluorescence, FDSS;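 active = ratio at least 3 SD above the weak peptide control, stable starting fluorescence, no direct agonism earlier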;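 also: compound followed by low BAM8-22 agonist challenge near EC20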
HEK293 Ca flux – counter-screen for MrgX1 antagonists: effect in parental HEK293 cells | fluorescence ratio F(max-min)/F0 at 10 µM | 4,000 tested, 2% active | Fluo-4 calcium fluorescence, FDSS | shares compounds with MrgX1 antagonist;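 active = duplicate-averaged calcium fluorescence ratio at least three times the standard deviation of buffer wells, a nonspecific response in parental cells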
HEK293 Ca counter – counter-screen for MrgX1 allosteric activators: effect in parental HEK293 cells | shares compounds with MrgX1 antagonist | parental HEK293 calcium flux, Fluo-4 fluorescence ratio; stronger effect = higher value | fluorescence ratio F(max-min)/F0 at 10 µM | 4,000 tested, 0.4% active | AID 624114;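 active = calcium fluorescence ratio, averaged over duplicates, at least 3 SD of the buffer-well ratio, meaning a nonspecific response in receptor-free cells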;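 also: untransfected parental HEK293 lacking MrgX1 used as counterscreen for MrgX1 allosteric activators; fluorescence change taken during the second addition on a kinetic imager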
HEK293 Ca cntr2 – MrgX1 activator counter-screen hit in parental HEK293 cells | fluorescence ratio F(max-min)/F0 at 10 µM | AID 624115 | Fluo-4 calcium fluorescence (FDSS); stronger effect = higher value | shares compounds with MrgX1 antagonist | 4,000 tested, 8.7% active;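 active = calcium fluorescence ratio at least three times the spread of buffer wells, meaning a non-specific response in parental cells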
A number is an active result; - = inactive; . = no result given; ! = a repeat was not active. Sampled rows, rich in hits. Any-hit rate of the full collection: about 3.5%.

SMILES | MrgX1 antagonist | RGS4 act | MrgX1 allo act | RGS4 block | MrgX1 agonist | MrgX1 allo conf | HEK293 Ca flux | HEK293 Ca counter | HEK293 Ca cntr2
O=c1[nH]c(Nc2ccccc2)cc2ccccc12 | - | - | 18.9 | - | - | 33.8% | - | - | -
O=C1CC(c2ccc3c(c2)OCO3)Sc2nc3ccccc3n21 (centres undefined) | - | - | 7.5 | - | - | - | - | - | -
COc1ccc(-c2cc(C(=O)NCc3ccco3)c3ccccc3n2)cc1 | - | - | - | - | - | . | . | . | .
Oc1ccc(C2CNCCc3c2cc(O)c(O)c3Cl)cc1 (centres undefined) | - | - | 6.74! | - | - | - | - | - | -
Oc1ccc(/C=N/Nc2nc(-c3cccnc3)nc3ccccc23)c(O)c1 | - | - | - | - | - | . | . | . | .
CN(C)CCCNc1ccc(-c2cc(Nc3cccc(Cl)c3)ncn2)cn1 | - | - | 7.8 | - | - | - | - | - | -
CCc1n[nH]c(=S)n1/N=C/C(C)=C\c1ccccc1 | - | - | 6.6 | - | - | - | - | - | -
CCOC(=O)Cc1csc(N/N=C\c2ccccc2OC)n1 | - | - | - | - | - | . | . | . | .
Cc1ccccc1OC(C)C(=O)NCCC1=CCCCC1 (centres undefined) | - | - | 11 | - | - | - | - | - | -
O=C(CCc1ccccc1)Nc1nc2n(n1)C(c1ccccc1)CC(=O)N2 (centres undefined) | - | - | 21 | - | - | - | - | - | -
O=C(O)/C=C/c1cn(-c2ccccc2)nc1-c1cccc([N+](=O)[O-])c1 | - | - | - | - | - | . | . | . | .
CC(/C=C1\SC(=Nc2cccnc2)NC1=O)=C\c1ccccc1 | - | - | - | - | - | . | . | . | .
CSc1cccc(NS(=O)(=O)c2cn(C)cn2)c1 | - | - | 12 | - | - | - | - | - | -
COc1ccc(OC)c(S(=O)(=O)N2CCN(c3ccccc3)CC2)c1 | - | - | - | - | - | . | . | . | .
COc1cccc(C(O)c2nc3ccccc3n2C(C)C)c1OC (centres undefined) | - | - | - | - | - | . | . | . | .
O=C(CS(=O)(=O)c1ccccc1)Nc1nc(-c2ccccc2)cs1 | - | - | 8.44 | - | - | - | - | - | -
O=C(COC(=O)c1cccs1)Nc1nnc(-c2ccccc2)o1 | - | - | - | - | - | . | . | . | .
O=C(c1ccco1)N1CCN(C(=O)C2Cc3ccccc3CN2S(=O)(=O)c2ccc(F)cc2)CC1 (centres undefined) | - | - | - | - | - | . | . | . | .
Nc1c(C(=O)N/N=C/c2cccnc2)oc2nc(-c3ccco3)cc(-c3ccco3)c12 | - | - | - | - | - | . | . | . | .
COc1ccc(N(CC(=O)Nc2cccnc2)S(=O)(=O)c2ccccc2)cc1Cl | - | - | 16 | - | - | - | - | - | -
CCOC(=O)c1c(NC(=O)CN2CCOCC2)sc2c1CCCC2 | - | - | 7.1 | - | - | - | - | - | -
Cc1ccn2c(NC3CCCC3)c(-c3ccccn3)nc2c1 | - | - | 12 | - | - | - | - | - | -
CCOC(=O)c1ccc(NC(=S)NCCCN2CCCC2=O)cc1 | - | - | 8.6 | - | - | - | - | - | -
COCc1cc(=O)[nH]c(/N=C(\N)Nc2ccccc2C)n1 | - | - | 20.6 | - | - | - | - | - | -
CC12COC3(C(=O)Nc4ccc5ccccc5c4)CC1CCC32C (centres undefined) | - | - | 17.4 | - | - | - | - | - | -
SMILES | MrgX1 antagonist | RGS4 act | MrgX1 allo act | RGS4 block | MrgX1 agonist | MrgX1 allo conf | HEK293 Ca flux | HEK293 Ca counter | HEK293 Ca cntr2
O=C(Nc1ccc2[nH]ccc2c1)c1ccc(F)cc1 | - | - | - | - | - | . | . | . | .
CC(=O)Nc1ccc(NC(=O)CSc2nnc(-c3ccco3)n2Cc2ccco2)cc1 | - | - | 7 | - | - | - | - | - | -
CCN(CC)CCOC(=O)C1(c2ccc([N+](=O)[O-])cc2)CCCC1 | - | . | - | . | - | . | . | . | .
CCCN(c1ccc(C(=O)OC)cc1)S(=O)(=O)c1ccccc1 | - | - | 9.8 | - | - | - | - | - | -
CCOC(=O)c1c(NC(=S)NNS(=O)(=O)c2ccc(Br)cc2)sc2c1CCCCC2 | - | - | - | - | - | . | . | . | .
CC(C)CCNC(=O)CCn1nc(-c2ccc(Cl)cc2)ccc1=O | - | - | - | - | - | . | . | . | .
O=C(NCCC1CCCCN1S(=O)(=O)c1cccs1)C(=O)Nc1cccc(F)c1 (centres undefined) | - | - | - | - | - | . | . | . | .
O=C1c2cccc3c([N+](=O)[O-])ccc(c23)C(=O)N1c1ccc(Cl)cn1 | - | - | - | - | - | . | . | . | .
CCOC(=O)c1cc2occc2n1CC(=O)N1CCOCC1 | - | - | - | - | - | . | . | . | .
Cc1cc(F)ccc1NC(=O)c1cnccn1 | - | - | 10.5 | - | - | - | - | - | -
COc1ccc(-c2[nH]ncc2-c2ccc3c(c2)OCCO3)c(O)c1 | - | . | 8 | . | - | - | - | - | -
O=C1CC(c2ccco2)CC(O)=C1C=Nc1cc(Cl)ccc1O (centres undefined) | - | - | 10 | - | - | 41% | - | - | -
CCC1C(=NO)C(CC)C(c2ccccc2)NC1c1ccccc1 (centres undefined) | - | - | 23.2 | - | - | - | - | - | -
Cc1cc(C)n(-c2ccc(C(=O)NC3CCCCC3)cc2)n1 | - | - | 9.8 | - | - | - | - | - | -
Oc1cc2c(c(Cl)c1O)CCNCC2c1ccccc1 (centres undefined) | - | - | - | - | - | . | . | . | .
CCOC(=O)/C(C(=Nc1ccccc1)Nc1ccccc1)=C(\C)O | - | - | 7.7 | - | - | - | - | - | -
CC(Oc1ccc2ccc(=O)oc2c1)C(=O)N1CCOCC1 (centres undefined) | - | - | - | - | - | . | . | . | .
O=C(Nc1cccc(F)c1)OC(CN1CCCCC1)C(F)(F)F (centres undefined) | - | - | 7.2 | - | - | - | - | - | -
O=C1CC(NCc2ccc(F)cc2)C(=O)N1c1ccccc1 (centres undefined) | - | - | 8.11 | - | - | - | - | - | -
O=C(c1nc2ccccc2s1)N1CCN(c2ccccn2)CC1 | - | . | - | . | - | . | . | . | .
